The text below walks through data of ChEMBL document CHEMBL4616646, “Synthesis and Cytotoxicity Studies of Stilbene Long-Chain Fatty Acid Conjugates” (J Nat Prod, 2020).

Test [1] deals with HEK293. The test can be described thus: Cytotoxicity against HEK293 cells after 68 hrs by MTT assay. The format is cell-based. The note with it: Homo sapiens, HEK293, 68 h. In short, it runs like this:
(§1)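 Cells grown in DMEM with 10% FBS and 1% P/S at 37 °C under 5% CO₂, trypsinized and seeded at ~5 × 10⁴ cells per well. Test drugs added after attachment at 0.1 to 100 μM. After 68 h, MTT (4 mg/mL) added for 4 h, supernatant discarded, formazan dissolved in DMSO, absorbance read at 570 nm. IC50 taken as concentration giving ~50% survival; mean ± SD of three independent experiments.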
On the technique in general: Formazan colour is commonly taken as a measure of viable cells.

In test [2] the test system is KB 3-1. The test can be described thus: Cytotoxicity against human KB3-1 cells after 68 hrs by MTT assay. The settings on record: KB 3-1, 68 h. Type of test: functional, cell-based. Put shortly:
as §1

Test [3] concerns NCI-H460. The test can be described thus: Cytotoxicity against human NCI-H460 cells after 68 hrs by MTT assay. The format is functional, cell-based. The note with it: NCI-H460, 68 h. Put shortly:
as §1

Test [4] has as its system MCF7. In words: Cytotoxicity against human MCF7 cells after 68 hrs by MTT assay. Type of test: functional, cell-based. The settings on record: MCF7, 68 h. Put shortly: as §1

Usually IC50 stands for the midpoint of a concentration-inhibition curve. For the compound `CCCCCCCCCCCCCCCCCC(=O)Oc1ccc(/C=C\c2cc(OC)c(OC)c(OC)c2)cc1OC`, the IC50 was 3900 nM in test [1], 3100 nM in test [2], greater than 10000 nM in test [3] and 7.7 µM in test [4].

For the compound `CCCCCCCCCCCCCCCCCC(=O)Oc1ccc(/C=C/c2cc(OC)c(OC)c(OC)c2)cc1OC`, the half-maximal inhibitory concentration (IC50) in test [1] is greater than 100000 nM; in test [2], greater than 100000 nM; in test [3] it was greater than 100000 nM; in test [4], greater than 100 µM.

Turning to `COc1ccc(/C=C/c2cc(OC)c(OC)c(OC)c2)cc1O` [E-COMBRETASTATIN A-4], the IC50 in test [1] stood at 200 nM; in test [2] it was 100 nM; in test [3], 250 nM; in test [4], 0.11 µM.

As for `CCCCCCCCCCCCCCCCCC(=O)Oc1cc(/C=C/c2cc(OC)c(OC)c(OC)c2)ccc1OC`, the half-inhibitory concentration (IC50) in test [1] is 2900 nM; in test [2] it was greater than 10000 nM; in test [3], greater than 10000 nM; in test [4] it was greater than 10 µM.

Turning to `CCCCC/C=C\C/C=C\CCCCCCCC(=O)Oc1cc(/C=C\c2cc(OC)c(OC)c(OC)c2)ccc1OC`, the IC50 in test [1] is 20 nM; in test [2], 20 nM; in test [3], 20 nM; in test [4] it was greater than 10 µM.

In the case of `CCCCCCCCCCCCCCCCCC(=O)Oc1cc(/C=C\c2cc(OC)c(OC)c(OC)c2)ccc1OC`, the IC50 in test [1] was determined as 30 nM; in test [2] it was 30 nM; in test [3] it was 30 nM; in test [4], 0.24 µM.

As for `COc1ccc(/C=C\c2cc(OC)c(OC)c(OC)c2)cc1O` [COMBRETASTATIN A4], the IC50 worked out at 10 nM in test [1], 10 nM in test [2], 10 nM in test [3] and 0.09 µM in test [4].

As for `COc1cc2c(c(OC)c1OC)-c1ccc(OC)c(=O)cc1[C@@H](NC(C)=O)CC2` [COLCHICINE], the 50% inhibitory concentration (IC50) turned out to be 20 nM in test [1], 20 nM in test [2], 60 nM in test [3] and 0.06 µM in test [4].

Regarding `CCCCC/C=C\C/C=C\CCCCCCCC(=O)Oc1ccc(/C=C/c2cc(OC)c(OC)c(OC)c2)cc1OC`, the IC50 is greater than 100000 nM in test [1], greater than 100000 nM in test [2], greater than 100000 nM in test [3] and greater than 100 µM in test [4].

As to `CC/C=C\C/C=C\C/C=C\CCCCCCCC(=O)Oc1cc(/C=C/c2cc(OC)c(OC)c(OC)c2)ccc1OC`, the IC50 in test [1] was 2400 nM; in test [2], 2400 nM; in test [3] it was greater than 10000 nM; in test [4], greater than 10 µM.

Consider `CCCCCCCC/C=C\CCCCCCCC(=O)Oc1cc(/C=C\c2cc(OC)c(OC)c(OC)c2)ccc1OC`, for which the concentration for half-maximal inhibition (IC50) is 30 nM in test [1], 30 nM in test [2], 310 nM in test [3] and greater than 10 µM in test [4].

With `CC/C=C\C/C=C\C/C=C\CCCCCCCC(=O)Oc1cc(/C=C\c2cc(OC)c(OC)c(OC)c2)ccc1OC`, the IC50 in test [1] is 23 nM; in test [2], 30 nM; in test [3], 10 nM; in test [4] it was greater than 10 µM.

For the compound `CCCCCCCC/C=C\CCCCCCCC(=O)Oc1ccc(/C=C/c2cc(OC)c(OC)c(OC)c2)cc1OC`, the IC50 is greater than 100000 nM in test [1], greater than 100000 nM in test [2], greater than 100000 nM in test [3] and greater than 100 µM in test [4].

Take `CCCCC/C=C\C/C=C\CCCCCCCC(=O)Oc1cc(/C=C/c2cc(OC)c(OC)c(OC)c2)ccc1OC`: the half-inhibitory concentration (IC50) in test [1] was 2600 nM; in test [2] it was 4900 nM; in test [3], 2400 nM; in test [4], greater than 10 µM.

As to `CC/C=C\C/C=C\C/C=C\CCCCCCCC(=O)Oc1ccc(/C=C/c2cc(OC)c(OC)c(OC)c2)cc1OC`, the IC50 in test [1] was greater than 100000 nM; in test [2], greater than 100000 nM; in test [3], greater than 100000 nM; in test [4], greater than 100 µM.
